Screening data (PubChem)
A selection: hits, their analogues and other compounds. The true share with any hit is near 2.5%.
SIAE inh = inhibitors of human sialic acid acetylesterase SIAE; inhibition, % at 9.66 µM; SIAE FP-Rh probe binding, fluorescence polarization; 370,000 tested, 0.69% active;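 active = inhibition above a cutoff: mean of compounds within the control limits plus 3 SD of those, cut at about 17% in these data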
Target sequence (Q9HAT2 whole entry, looked up): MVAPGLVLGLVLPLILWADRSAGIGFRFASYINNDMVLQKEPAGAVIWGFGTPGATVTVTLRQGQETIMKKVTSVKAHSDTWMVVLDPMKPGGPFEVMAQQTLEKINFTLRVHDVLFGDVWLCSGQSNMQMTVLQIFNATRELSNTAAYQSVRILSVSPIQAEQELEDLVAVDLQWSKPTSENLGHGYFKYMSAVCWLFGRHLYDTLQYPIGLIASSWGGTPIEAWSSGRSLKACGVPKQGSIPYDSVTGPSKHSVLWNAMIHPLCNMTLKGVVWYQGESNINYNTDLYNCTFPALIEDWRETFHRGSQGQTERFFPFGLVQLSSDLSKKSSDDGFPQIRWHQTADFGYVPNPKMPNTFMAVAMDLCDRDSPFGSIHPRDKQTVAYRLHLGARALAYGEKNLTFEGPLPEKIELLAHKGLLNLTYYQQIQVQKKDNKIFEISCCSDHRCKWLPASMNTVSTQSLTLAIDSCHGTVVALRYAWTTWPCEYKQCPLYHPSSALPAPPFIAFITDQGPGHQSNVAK
HTRA1 inh = HTRA1 (human) protease inhibition. Q92743. 340,000 tested, 0.5% active. AID 504803. inhibition, % at 5.96 µM. recombinant HTRA1, FP-rhodamine activity-based probe, fluorescence polarization; in the data active = inhibition above about 36%
TCR-CD3 inh = human TCR-CD3 binding inhibition; TAMRA-labeled TCR probe fluorescence, biochemical; inhibition, % at 9.4 µM; 360,000 tested, 0.37% active; in the data active = inhibition above about 19%;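 also: recombinant mutant TCR 2C K166C tagged with TAMRA read by polarization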
PRMT1 FP inh = inhibitors of human PRMT1; Q99873; 370,000 tested, 1.3% active; inhibition, % at 2.79 µM; AID 652257; recombinant PRMT1, activity-based probe fluorescence polarization;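 active = inhibition above about 21% made by adding two undisclosed values, limit read from the data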
ABHD4 inh = inhibits mouse alpha/beta hydrolase domain 4; Q8VD66; purified mABHD4, FP-Rh probe fluorescence polarization; 370,000 tested, 0.54% active; inhibition, % at 8.92 µM;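 active = inhibition exceeding the mean over every tested compound plus 3 SD, cut at about 30% in these data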
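Test system: mABHD4 protein; Read-out basis: % inhibition; Incubation: 45 min + 60 min at 25 °C; Repeats: single replicate; Technique: fluorescence polarization with parallel and perpendicular emission, 525/598 nm; Compound: 8.92 µM, single dose; Benchmarks: full inhibition S159A mutant plus DMSO, zero as sample-well median.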
SIAE confirm = human SIAE inhibition, confirmation; shares compounds with SIAE inh; SIAE FP-Rh activity-based probe, fluorescence polarization; inhibition, % at 9.66 µM; 2,300 tested, 13% active; AID 1117263;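 active = mean inhibition of the replicates above the hit cutoff set in the primary screen, cut at about 17% in these data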;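 also: inhibitors lower polarization as more probe stays unbound to SIAE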
Of the large screens only hits and unclear results are named; the others gave an inactive call (follow-up assays come after a bar, where shown).

O=C(c1ccncc1)N1CCN(S(=O)(=O)c2ccccc2Br)CC1	SIAE inh 18 | SIAE confirm inactive
COc1ccc2c(C)cc(=O)oc2c1C	none
COc1ccc(Nc2ccc(S(=O)(=O)N3CCCCC3)cc2[N+](=O)[O-])cc1Cl	SIAE inh 25 | SIAE confirm inactive
Cn1c(N)c(C(=O)COC(=O)CSc2ccc(Cl)cc2)c(=O)n(C)c1=O	none
COc1cc(/C=N/Nc2ccc(Cl)c(C(=O)O)c2)ccc1OC(=O)c1ccccc1F	none
CN1CCc2c(sc3c2C(=O)NC(c2ccccc2)N3)C1 (stereo unspecified)	none
CC(C)(C)OC(=O)/C=C/[C@@H](CCCCl)Sc1ccc(C(C)(C)C)cc1	none (no result: HTRA1 inh, TCR-CD3 inh)
COc1ccc(NC(=O)CNc2cc(S(=O)(=O)N3CCOCC3)ccc2NCC2CCCO2)cc1 (stereo unspecified)	none
C=CCNc1nc(NCc2cccc(OC)c2)c2sc(-c3ccccc3)cc2n1	SIAE inh 20 (no result: HTRA1 inh) | SIAE confirm inactive
COc1ccc(/C=N/NC(=O)c2cccc([N+](=O)[O-])c2)cc1OS(=O)(=O)c1ccc(C)cc1	none
CC(=O)OC(C(=O)NC1CCCCC1)c1ccccc1F (stereo unspecified)	SIAE inh 18 | SIAE confirm inactive
CC(=O)c1ccccc1NC(=O)COC(=O)CCCN1C(=O)c2cccc3cccc(c23)C1=O	SIAE inh 19 | SIAE confirm inactive
Cc1cc(C)nc(SCCN(C)C)n1	none
CN(C)S(=O)(=O)c1ccc(C(=O)N2CCN(S(=O)(=O)c3ccc4c(c3)OCCO4)CC2)cc1	SIAE inh 20 | SIAE confirm inactive
COc1ccc(Cn2ccnc2CO)cc1[N+](=O)[O-]	SIAE inh 19 | SIAE confirm inactive
CCCC(=O)Nc1nc2ccc(OC)cc2s1	none
O=C1Nc2cccnc2Sc2ccccc21	none
CC(=O)N1CCN(S(=O)(=O)c2ccc3c(c2)oc(=O)n3C)CC1	none (no result: HTRA1 inh, TCR-CD3 inh)
COc1ccc(CN2C(=O)C(CC(C)C)Nc3ncnc(N4CCN(c5ccccn5)CC4)c32)cc1 (stereo unspecified)	SIAE inh 18 | SIAE confirm inactive
COc1ccc(NC(=O)C(C)(C)Oc2ccc(Cl)cc2)cn1	none
CCOC(=O)N1CCN(S(=O)(=O)c2ccc(C)c(C(=O)NC3CCCCC3)c2)CC1	SIAE inh 19 | SIAE confirm inactive
CN(Cc1ccccc1)C(=O)c1cnc(Cc2c[nH]c3ccccc23)c(I)c1	none (no result: HTRA1 inh)
CC(C)CCn1c(COc2ccccc2)n[nH]c1=S	SIAE inh 20 | SIAE confirm inactive
c1ccc(Cn2ccc3ccc(-c4ccc5ccn(Cc6cccc(-c7cccs7)c6)c5c4)cc32)cc1	none (no result: HTRA1 inh, TCR-CD3 inh)
CCCCN(C=O)c1c(CC)nc2ccc(C(=O)N(C)Cc3ccco3)cn12	none (no result: HTRA1 inh)
COc1ccc(NS(=O)(=O)c2ccc(NS(=O)(=O)c3cccc(C(=O)O)c3)cc2)cc1	none
Cc1nn(Cc2ccc(Cl)cc2Cl)c(C)c1NC(=O)CCl	none
Cc1ccc(C(=O)OCC(=O)N2C(C)CCCC2C)cc1S(=O)(=O)N1CCOCC1 (stereo unspecified)	none
O=C(CCSc1ccc(Cl)cc1)NC12CC3CC(CC(C3)C1)C2	none
COCCNc1nc(NCCOc2ccccc2)c2sc(-c3ccccc3)cc2n1	SIAE inh 22 (no result: HTRA1 inh) | SIAE confirm 21
O=C(Nc1nnc(C(F)(F)F)s1)c1c(F)cccc1F	SIAE inh 32 | SIAE confirm inactive
CCn1c(=O)c([N+](=O)[O-])c(Cl)c2ccccc21	none (no result: SIAE inh, TCR-CD3 inh, PRMT1 FP inh, ABHD4 inh)
Cc1cc2c(nc1C)CCCN2S(=O)(=O)c1ccc(C#N)cc1	none (no result: HTRA1 inh)
COc1ccc(NC(=O)CSc2nnc3ccc(-c4cccnc4)nn23)cc1OC	SIAE inh 21 | SIAE confirm inactive
CCc1cc(/C(Cc2ccccn2)=N\O)c(O)cc1O	SIAE inh 19 | SIAE confirm 22
COc1ccc(CNC(=O)CCNC(=O)N2CC(=O)Nc3ccccc32)cc1	SIAE inh active | SIAE confirm inactive
CCCCNC(=O)C1c2ccccc2OCC(=O)N1Cc1cccnc1 (stereo unspecified)	none (no result: HTRA1 inh)
COc1ccc(NC(=S)N/N=C/c2cccn2Cc2ccc(F)cc2)cc1	SIAE inh 19 | SIAE confirm inactive
CCOC(=O)c1cnc(SCC(=O)OCC(=O)NC2CCS(=O)(=O)C2)nc1N (stereo unspecified)	SIAE inh 18 | SIAE confirm inactive
COc1cc(C2c3c(oc4ccccc4c3=O)C(=O)N2c2nccs2)ccc1O (stereo unspecified)	none
Cn1c(=O)n(Cc2ccccc2)c(=O)c2c1nc1n2CCN1Cc1ccco1	SIAE inh 19 | SIAE confirm inactive
Cc1c(F)cccc1NC(=O)c1ccc2c(c1)CCN2S(C)(=O)=O	none
Cc1ccc2cc(CN(CCCN3CCOCC3)C(c3nnnn3Cc3ccco3)C(C)C)c(=O)[nH]c2c1C (stereo unspecified)	none
Cc1ccc(NC(=O)CSCC(=O)N2CCCc3ccccc32)cc1	none
Cc1cc(C)cc(NC(=O)COC(=O)CC2CCCC2)c1	none
O=C(O)c1cccc(NS(=O)(=O)c2ccc(C3CCCCC3)cc2)c1	none (no result: SIAE inh, TCR-CD3 inh, PRMT1 FP inh, ABHD4 inh)
COC(=O)[C@]12C[C@H](CC(=O)NCc3cccc(C(F)(F)F)c3)C(=O)N(Cc3ccccc3)C1=C[C@H](C(C)(C)C)O[C@@H]2C	SIAE inh 27 (no result: HTRA1 inh) | SIAE confirm inactive
CCOC(=O)N1[C@@H]2C=C(C)[C@@H]2[C@@H]2[C@@H](C)C(=O)N21	SIAE inh 78 | SIAE confirm 86
CCOC(=O)COn1c(=O)c(-c2ccc(Br)cc2)[n+]([O-])c2ccccc21	SIAE inh 17 | SIAE confirm inactive
COc1ccc(-c2nc(-c3ccc4c(c3)OCO4)[nH]c2-c2ccc(OC)cc2)cc1	SIAE inh 19 | SIAE confirm inactive
CC[C@]12c3[nH]c4cc(-c5ccco5)ccc4c3CCN1C(=O)[C@@H](CC(=O)NCC13CC4CC(CC(C4)C1)C3)C[C@@H]2C(=O)N1CCN(C(=O)c2ccco2)CC1	SIAE inh 18 | SIAE confirm inactive
O=C(CCn1c2c(c3ccccc31)CCCC2)NNC(=O)c1cccc([N+](=O)[O-])c1	SIAE inh 18 | SIAE confirm inactive
CC(C)(C)c1c(Cl)c(O)c(-c2ccccc2)c(=O)n1-c1ccccc1	SIAE inh 19 (no result: HTRA1 inh) | SIAE confirm inactive
O=C(c1ccccc1F)N1CCN(c2ccccc2)CC1	SIAE inh 17 | SIAE confirm inactive
COc1ccccc1N1CCN(CCCCOc2cccc3ccccc23)CC1	SIAE inh 50 | SIAE confirm inactive
Cc1cc(S(=O)(=O)NC(=O)[C@H]2O[C@@H](n3cnc4c(N)ncnc43)[C@H](O)[C@@H]2O)ccc1Br	SIAE inh 47 (no result: HTRA1 inh) | SIAE confirm 51
O=C1/C(=C\c2ccco2)SC(=S)N1c1ccccc1	SIAE inh 25 | SIAE confirm inactive
CSc1ccc(N2C(=O)NC3(CCCCC3)C2=O)cc1	none
FC(F)(F)c1ccc2c(c1)NCC1CCCN21 (stereo unspecified)	SIAE inh 18 | SIAE confirm inactive
C=CCNc1ccc2c(c1)OC[C@@H](CC(C)C)NS2(=O)=O	none (no result: HTRA1 inh)
